Experimental data as given in ChEMBL document CHEMBL4184090, “Discovery of novel jaspine B analogues as autophagy inducer” (Bioorg Med Chem Lett, 2018).
The source made the active and inactive calls. The calls are words filed in the database; no cut-off is given here.

How the values were obtained:
A549 = test: Antiproliferative activity against human A549 cells after 72 hrs by MTT assay; type: functional, cell-based; settings: A549, 72 h
In short: (§1)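 MTT proliferation assay; cells exposed to compounds for 72 h. IC50 is the concentration inhibiting tumor cell proliferation by 50%. Means ± SDs of three independent experiments. 5-Fluorouracil used as positive control.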

B16-F10 = test: Antiproliferative activity against mouse B16/F10 cells after 72 hrs by MTT assay; type: functional, cell-based; settings: B16-F10, 72 h; in short: as §1
MCF7 = test: Antiproliferative activity against human MCF7 cells after 72 hrs by MTT assay; type: functional, cell-based; settings: MCF7, 72 h; in short: as §1
PC-3 [1] = test: Antiproliferative activity against human PC3 cells after 72 hrs by MTT assay; type: functional, cell-based; settings: PC-3, 72 h; in short: as §1
PC-3 [2] = test: Induction of mitochondrial membrane potential loss in human PC3 cells at 3 uM after 24 hrs by JC-1 staining-based flow cytometric analysis (reference value: 50.5%); type: functional
PC-3 [3] = test: Induction of morphological changes in human PC3 cells at 3 uM by microscopic analysis; type: functional, cell-based
PC-3 [4] = test: Induction of apoptosis in human PC3 cells assessed as necrotic cells at 2 uM after 48 hrs by Annexin V-FITC/propidium iodide staining-based flow cytometric analysis (reference value: 0.1%); type: functional
PC-3 [5] = test: Induction of apoptosis in human PC3 cells assessed as late apoptotic cells at 3 uM after 48 hrs by Annexin V-FITC/propidium iodide staining-based flow cytometric analysis (reference value: 9.3%); type: functional
PC-3 [6] = test: Induction of apoptosis in human PC3 cells assessed as late apoptotic cells at 4 uM after 48 hrs by Annexin V-FITC/propidium iodide staining-based flow cytometric analysis (reference value: 9.3%); type: functional
PC-3 [7] = test: Cytotoxicity against human PC3 cells assessed as reduction in cell viability at 3 uM after 48 hrs by MTT assay relative to control; type: functional
In short: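 MTT viability read-out in PC-3 cells incubated with a range of concentrations for 48 h; viability expressed relative to untreated control cells.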

PC-3 [8] = test: Induction of apoptosis in human PC3 cells assessed as viable cells at 1 uM after 48 hrs by Annexin V-FITC/propidium iodide staining-based flow cytometric analysis (reference value: 78.2%); type: functional; settings: PC-3, 48 h, read-out: Activity
PC-3 [9] = test: Induction of autophagy in human PC3 cells assessed as increase in LC3-2 expression level by Western blot analysis; type: functional, cell-based
In short: (§2)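 Western blot of PC-3 lysates for beclin-1, LC3B-I, LC3B-II and P62 after treatment at increasing concentrations.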

PC-3 [10] = test: Induction of autophagy in human PC3 cells assessed as increase LC3-2 accumulation at 4 uM by confocal microscopic analysis; type: functional, cell-based; settings: TDE = time-dependent effect
In short: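 LC3 immunofluorescence in PC-3 cells imaged by confocal microscopy over time up to 24 h to follow autophagosome formation.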

PC-3 [11] = test: Induction of apoptosis in human PC3 cells assessed as viable cells at 4 uM after 48 hrs by Annexin V-FITC/propidium iodide staining-based flow cytometric analysis (reference value: 78.2%); type: functional; settings: PC-3, 48 h, read-out: Activity
PC-3 [12] = test: Induction of apoptosis in human PC3 cells assessed as necrotic cells at 4 uM after 48 hrs by Annexin V-FITC/propidium iodide staining-based flow cytometric analysis (reference value: 0.1%); type: functional
PC-3 [13] = test: Induction of mitochondrial membrane potential loss in human PC3 cells at 4 uM after 24 hrs by JC-1 staining-based flow cytometric analysis (reference value: 50.5%); type: functional
PC-3 [14] = test: Induction of apoptosis in human PC3 cells assessed as necrotic cells at 1 uM after 48 hrs by Annexin V-FITC/propidium iodide staining-based flow cytometric analysis (reference value: 0.1%); type: functional
PC-3 [15] = test: Induction of autophagy in human PC3 cells assessed as decrease in P62 protein level at 1 uM by Western blot analysis; type: functional, cell-based; in short: as §2
PC-3 [16] = test: Induction of mitochondrial membrane potential loss in human PC3 cells at 2 uM after 24 hrs by JC-1 staining-based flow cytometric analysis (reference value: 50.5%); type: functional
PC-3 [17] = test: Induction of mitochondrial membrane potential loss in human PC3 cells at 1 uM after 24 hrs by JC-1 staining-based flow cytometric analysis (reference value: 50.5%); type: functional
PC-3 [18] = test: Induction of autophagy in human PC3 cells assessed as increase in beclin-1 expression level by Western blot analysis; type: functional, cell-based; in short: as §2
PC-3 [19] = test: Induction of apoptosis in human PC3 cells assessed as late apoptotic cells at 1 uM after 48 hrs by Annexin V-FITC/propidium iodide staining-based flow cytometric analysis (reference value: 9.3%); type: functional
PC-3 [20] = test: Induction of apoptosis in human PC3 cells assessed as viable cells at 2 uM after 48 hrs by Annexin V-FITC/propidium iodide staining-based flow cytometric analysis (reference value: 78.2%); type: functional; settings: PC-3, 48 h, read-out: Activity
PC-3 [21] = test: Induction of apoptosis in human PC3 cells assessed as early apoptotic cells at 3 uM after 48 hrs by Annexin V-FITC/propidium iodide staining-based flow cytometric analysis (reference value: 12.4%); type: functional
PC-3 [22] = test: Induction of apoptosis in human PC3 cells assessed as necrotic cells at 3 uM after 48 hrs by Annexin V-FITC/propidium iodide staining-based flow cytometric analysis (reference value: 0.1%); type: functional
PC-3 [23] = test: Induction of apoptosis in human PC3 cells assessed as viable cells at 3 uM after 48 hrs by Annexin V-FITC/propidium iodide staining-based flow cytometric analysis (reference value: 78.2%); type: functional; settings: PC-3, 48 h, read-out: Activity
PC-3 [24] = test: Induction of apoptosis in human PC3 cells assessed as early apoptotic cells at 4 uM after 48 hrs by Annexin V-FITC/propidium iodide staining-based flow cytometric analysis (reference value: 12.4%); type: functional
PC-3 [25] = test: Induction of apoptosis in human PC3 cells assessed as late apoptotic cells at 2 uM after 48 hrs by Annexin V-FITC/propidium iodide staining-based flow cytometric analysis (reference value: 9.3%); type: functional
PC-3 [26] = test: Induction of apoptosis in human PC3 cells assessed as early apoptotic cells at 2 uM after 48 hrs by Annexin V-FITC/propidium iodide staining-based flow cytometric analysis (reference value: 12.4%); type: functional
PC-3 [27] = test: Induction of apoptosis in human PC3 cells assessed as early apoptotic cells at 1 uM after 48 hrs by Annexin V-FITC/propidium iodide staining-based flow cytometric analysis (reference value: 12.4%); type: functional

CCCCCCCCCCCCCCNC[C@@H]1OC[C@H](N)[C@H]1O
IC50 (A549): 19.9 µM | IC50 (B16-F10): 64.2 µM | IC50 (MCF7): 8.83 µM | IC50 (PC-3 [1]): 1.99 µM

CCCCCCCCCCNC[C@@H]1OC[C@H](N)[C@H]1O
IC50 (A549): > 128 µM | IC50 (B16-F10): > 128 µM | IC50 (MCF7): 42.7 µM | IC50 (PC-3 [1]): > 128 µM

CCCCCCCCNC[C@@H]1OC[C@H](N)[C@H]1O
IC50 (A549): 71.8 µM | IC50 (B16-F10): > 128 µM | IC50 (MCF7): > 128 µM | IC50 (PC-3 [1]): 13 µM

CCCCCCCNC[C@@H]1OC[C@H](N)[C@H]1O
IC50 (A549): > 128 µM | IC50 (B16-F10): > 128 µM | IC50 (MCF7): > 128 µM | IC50 (PC-3 [1]): > 128 µM

CCCCCCCCCCCCCCNC[C@@H]1OC[C@H](N)[C@@H]1O
IC50 (A549): 2.85 µM | IC50 (B16-F10): 14.3 µM | IC50 (MCF7): 0.72 µM | IC50 (PC-3 [1]): 1.2 µM

CCCCCCCCNC[C@@H]1OC[C@H](N)[C@@H]1O
IC50 (A549): > 128 µM | IC50 (B16-F10): > 128 µM | IC50 (MCF7): 96.6 µM | IC50 (PC-3 [1]): 13.8 µM

CCCCCCCCCCCNC[C@@H]1OC[C@H](N)[C@H]1O
IC50 (A549): 9.65 µM | IC50 (B16-F10): 88.8 µM | IC50 (MCF7): 13.1 µM | IC50 (PC-3 [1]): 10 µM

CCCCCCCCCCCNC[C@@H]1OC[C@H](N)[C@@H]1O
IC50 (A549): 11.1 µM | IC50 (B16-F10): 19.3 µM | IC50 (MCF7): 6.77 µM | IC50 (PC-3 [1]): 3.33 µM

O=c1[nH]cc(F)c(=O)[nH]1 [FLUOROURACIL]
IC50 (A549): 0.43 µM | IC50 (B16-F10): 6.29 µM | IC50 (MCF7): 6.11 µM | IC50 (PC-3 [1]): 0.53 µM

CCCCCCCCCNC[C@@H]1OC[C@H](N)[C@H]1O
IC50 (A549): > 128 µM | IC50 (B16-F10): > 128 µM | IC50 (MCF7): 60.3 µM | IC50 (PC-3 [1]): 7.65 µM

CCCCCCCCCCCCNC[C@@H]1OC[C@H](N)[C@H]1O
IC50 (A549): 41.1 µM | IC50 (B16-F10): 58.1 µM | IC50 (MCF7): 12.6 µM | IC50 (PC-3 [1]): 2.38 µM

CCCCCCCCCCCCCC[C@@H]1OC[C@H](N)[C@@H]1O [PACHASTRISSAMINE]
IC50 (A549): 1.87 µM | IC50 (B16-F10): 0.5 µM | IC50 (MCF7): 2.33 µM | IC50 (PC-3 [1]): 0.7 µM

CCCCCCCCCCNC[C@@H]1OC[C@H](N)[C@@H]1O
IC50 (A549): 47.8 µM | IC50 (B16-F10): 29.6 µM | IC50 (MCF7): 34.2 µM | IC50 (PC-3 [1]): 11.9 µM

CCCCCCCCCNC[C@@H]1OC[C@H](N)[C@@H]1O
IC50 (A549): 22.1 µM | IC50 (B16-F10): 55.2 µM | IC50 (MCF7): 12.5 µM | IC50 (PC-3 [1]): 2.03 µM

CCCCCCCCCCCCNC[C@@H]1OC[C@H](N)[C@@H]1O
Activity (PC-3 [2]): 88.2% | Activity (PC-3 [3]): Active | Activity (PC-3 [4]): 0.3% | Activity (PC-3 [5]): 15.7% | Activity (PC-3 [6]): 81.9% | Activity (PC-3 [7]): 56% | viability at 1 µM (PC-3 [8]): 89.2% | Activity (PC-3 [9]): Dose-dependent effect | Activity (PC-3 [10]): Tde | viability at 4 µM (PC-3 [11]): 8.5% | IC50 (A549): 5.87 µM | Activity (PC-3 [12]): 0.2% | IC50 (B16-F10): 10.7 µM | IC50 (MCF7): 1.8 µM | Activity (PC-3 [13]): 93% | Activity (PC-3 [14]): 0.2% | Activity (PC-3 [15]): Active | Activity (PC-3 [16]): 78.6% | Activity (PC-3 [17]): 69.1% | Activity (PC-3 [18]): Dose-dependent effect | Activity (PC-3 [19]): 8% | viability at 2 µM (PC-3 [20]): 87.7% | Activity (PC-3 [21]): 3% | Activity (PC-3 [22]): 0.6% | viability at 3 µM (PC-3 [23]): 80.8% | Activity (PC-3 [24]): 9.3% | Activity (PC-3 [25]): 9.6% | Activity (PC-3 [26]): 2.3% | Activity (PC-3 [27]): 2.6% | IC50 (PC-3 [1]): 0.85 µM

CCCCCCCNC[C@@H]1OC[C@H](N)[C@@H]1O
IC50 (A549): > 128 µM | IC50 (B16-F10): > 128 µM | IC50 (MCF7): > 128 µM | IC50 (PC-3 [1]): 22.4 µM
